Test results reported in PubChem BioAssay.
Inconclusive results are not listed.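 How the source made its calls, unless noted: active means inhibition over a set limit, the all-compound mean plus 3 SD, in both replicate runs; inconclusive means over that limit in just one replicate run; inactive means at or under that limit in both runs.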

Experiments:
[1] = S. cerevisiae growth inhibition in permissive medium (OD615), pilot counter-assay for S. cerevisiae lifespan shortening project, permissive growth control (AID 705;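 active means growth inhibition above 25% in both replicates, a cutoff set 3 SD above the mean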); conditions: OD615, 24 h, at 10 µM, active compounds read high
In short: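 Material: engineered DeaD yeast; Compound: one dose 10 µM, DMSO 0.25% final; Detection: absorbance (optical density) at 615 nm; Buffer or medium: permissive raffinose/galactose medium; Timing: 24 h exposure, 30 °C.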

[2] = S. cerevisiae growth inhibition in restrictive medium, OD615, pilot screen, restrictive growth control, yeast lifespan reduction project (AID 706;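 active means growth inhibition above a set limit, 3 SD over mean compound inhibition, in both replicates, cut at about 43% in these data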;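 further: modified DeaD lifespan yeast strain shifted to restrictive glucose medium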); conditions: OD615, 48 h, at 10 µM, active compounds read high
In short: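 Buffer or medium: restrictive glucose medium (CSMM-D); test system: modified S. cerevisiae; doses: single dose of 10 µM compound final, 0.25% DMSO; schedule: 48 h compound exposure at 30 °C; detection: absorbance (optical density) measured at 615 nm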

[3] = doxorubicin toxicity protection in MRP-1 cells – H69AR cells, CellTiter-Glo, duplicate, MRP-1 activator project, pilot screen (AID 807;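 active means viability increase at or above a cutoff of the median across tested compounds plus 3 SD, cut at about 8.5% in these data, passing the limit was not always enough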;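 further: compound pretreatment 18-22 h then 72 h combined with doxorubicin; 0% = doxorubicin alone and 100% = vehicle without doxorubicin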); conditions: H69AR viability with doxorubicin, CellTiter-Glo luminescence; at 10 µM; active compounds read high
[4] = viability of HCT116 without oncogenic beta-catenin – human colon tumor cells, pilot screen (AID 823;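 active means cell viability at or below a set limit in both duplicate runs, the limit being the all-compound median minus 4 SD, cut at about 23% in these data, passing the limit was not always enough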;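 further: 0% = wells killed by 20 µM Hyamine and 100% = untreated DMSO cell wells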); conditions: HCT116 beta-catenin knockout viability, CellTiter-Glo, 60 h; at 10 µM; active compounds read low
[5] = viability of PTEN-null HCT116 cells – cell-based, HCT116 clonal line, CellTiter-Glo, pilot screen (AID 824;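 active means viability at or below 27.92% in each of two runs, the all-compound median minus 4 SD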;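 further: 0% = 20 µM Hyamine control and 100% = vehicle cell control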); conditions: HCT116 PTEN-deleted viability, 60 h, at 10 µM, active compounds read low
[6] = RAM pathway blockade in budding yeast – dse1pr::URA3 reporter, 5-FOA selection, pilot screen (AID 869);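 further: 0% = DMSO wells with no growth and 100% = 10 µM 1-NA-PP1 with full growth; RAM network block rescues cells from 5-FOA so hits raise OD615 growth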; conditions: S. cerevisiae dse1pr::URA3 5-FOA growth, OD615, 2 d; at 10 µM; active compounds read high; strain carries analog-sensitive mutant Cbk1 kinase
[7] = RAM signaling pathway blockade in yeast – S. cerevisiae, Pdr1DBD-CYC8 efflux-inhibited sensitized strain, primary screen (AID 1298;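 active means RAM network inhibition above 8.4% in each of two replicates, 3 SD over the compound average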;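 further: 0% = DMSO untreated cells without growth and 100% = 10 µM 1-NA-PP1 full growth; higher means more yeast growth rescued from 5-FOA killing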); conditions: S. cerevisiae cbk1-as DSE1-URA3 strain, 5-FOA growth OD615, 2 d; at 50 µM; active compounds read high

CN1CCN(c2cc(=O)n(C3CCCCC3)c(=O)[nH]2)CC1
inactive: growth inhibition [1] -17.5% | growth inhibition [2] -8.34% | viability increase [3] 0.57% | viability [4] 101% | viability [5] 103% | inhibition [6] 1.9% | RAM network inhibition [7] 1.26%

CN(Cc1ccccc1)C(=O)CCS(=O)(=O)c1ccc2c(c1)n(C)c(=O)c(=O)n2C
inactive: growth inhibition [1] -4.66% | growth inhibition [2] -4.58% | viability increase [3] 0.66% | viability [4] 95.7% | viability [5] 100% | inhibition [6] 1.23% | RAM network inhibition [7] 4.6%

Cc1ccc(O)c(C2=NOC(O)(C(F)(F)C(F)F)C2)c1 (centres undefined)
inactive: growth inhibition [1] -0.995% | growth inhibition [2] 9.35% | viability increase [3] -5.27% | viability [4] 93.4% | viability [5] 92.9% | inhibition [6] 0.72% | RAM network inhibition [7] 5.23%

CCc1ccc(NS(=O)(=O)c2cc(OC)ccc2OC)cc1
inactive: growth inhibition [1] -3.06% | growth inhibition [2] -9.52% | viability increase [3] -3.77% | viability [4] 66.6% | viability [5] 58.3% | inhibition [6] 0.68% | RAM network inhibition [7] 1.9%

CC(C)NS(=O)(=O)c1ccc2c(c1)oc(=O)n2C
inactive: growth inhibition [1] -2.26% | growth inhibition [2] 2.4% | viability increase [3] -0.75% | viability [4] 106% | viability [5] 98.7% | inhibition [6] -0.14% | RAM network inhibition [7] 0.91%

Cc1csc2nc(CNC(=O)C3CCCCC3)cn12
inactive: growth inhibition [1] -16.4% | growth inhibition [2] -13.2% | viability increase [3] -3.04% | viability [4] 105% | viability [5] 97.2% | inhibition [6] 0.93% | RAM network inhibition [7] 0.53%

O=C(C1CCC(CNc2c(N3CCCCC3)c(=O)c2=O)CC1)N1CCCCC1 (centres undefined)
inactive: growth inhibition [1] -8.65% | growth inhibition [2] -19.7% | viability increase [3] -1.79% | viability [4] 94.3% | viability [5] 93.6% | inhibition [6] 1.09% | RAM network inhibition [7] 7.26%

O=C(Nc1ncc(Br)s1)C(Cc1ccccc1)n1cccc1 (centres undefined)
inactive: growth inhibition [1] -17.7% | growth inhibition [2] -13.6% | viability increase [3] -6.2% | viability [4] 63.7% | viability [5] 58% | inhibition [6] 2.83% | RAM network inhibition [7] -0.21%

CC(=O)NCCn1c(C)cc2ccccc21
inactive: growth inhibition [1] 2.67% | growth inhibition [2] -0.185% | viability increase [3] -0.52% | viability [4] 95.3% | viability [5] 105% | inhibition [6] 0.97% | RAM network inhibition [7] 0.86%

O=C(Nc1ccccc1)OCCOc1ccccc1
inactive: growth inhibition [1] -9.16% | growth inhibition [2] 4.62% | viability increase [3] 2.54% | viability [4] 91.7% | viability [5] 100% | inhibition [6] 2.92% | RAM network inhibition [7] 1.95%

O=C(CN(C1CCCCC1)S(=O)(=O)c1ccc(Cl)cc1)NCc1ccncc1
inactive: growth inhibition [1] -6.84% | growth inhibition [2] 3.38% | viability increase [3] -2.2% | viability [4] 79.8% | viability [5] 79.4% | inhibition [6] 1.56% | RAM network inhibition [7] 3.63%

O=S(=O)(c1ccccc1)n1ccc2ccccc21
inactive: growth inhibition [1] -3% | growth inhibition [2] 5.11% | viability increase [3] -5.11% | viability [4] 87.4% | viability [5] 89.1% | inhibition [6] 0.255% | RAM network inhibition [7] 6.25%

COc1ccc(-c2nc3n(n2)C(c2ccccc2Cl)C(C(N)=O)=C(C)N3)cc1 (centres undefined)
inactive: growth inhibition [1] -14.2% | growth inhibition [2] 0.71% | viability increase [3] -0.48% | viability [4] 96.9% | viability [5] 96.2% | inhibition [6] 1.66% | RAM network inhibition [7] -1.36%

O=C(NCCCN1CCCC1)c1ccc(CS(=O)(=O)c2ccc(Br)cc2)o1
inactive: growth inhibition [1] -5.7% | growth inhibition [2] -13.3% | viability increase [3] -0.99% | viability [4] 90.6% | viability [5] 96.5% | inhibition [6] 1.63% | RAM network inhibition [7] 2.23%

Cc1ccc(-c2nc(CS(=O)(=O)CC(=O)N3CCCCCC3)c(C)o2)cc1
inactive: growth inhibition [1] -2.76% | growth inhibition [2] 0.63% | viability increase [3] -1.22% | viability [4] 50% | viability [5] 70.6% | inhibition [6] 0.26% | RAM network inhibition [7] 4.22%

CCCSc1nnc(Cn2c(=O)sc3ccccc32)n1-c1ccccc1
inactive: growth inhibition [1] -9.77% | growth inhibition [2] 3.11% | viability increase [3] 1.4% | viability [4] 92.6% | viability [5] 81.3% | inhibition [6] 3.3% | RAM network inhibition [7] 11%

COc1cc(OC)c(C2Oc3nc(SC)nnc3-c3ccccc3N2C(C)=O)cc1OC (centres undefined)
inactive: growth inhibition [1] 4.06% | growth inhibition [2] -0.66% | viability increase [3] -4.95% | viability [4] 108% | viability [5] 108% | inhibition [6] 3.23% | RAM network inhibition [7] 1.75%

CC(C)C(=O)N=c1sc2cc(F)cc(F)c2n1C
inactive: growth inhibition [1] -9.84% | growth inhibition [2] -0.65% | viability increase [3] -1.28% | viability [4] 94.1% | viability [5] 99% | inhibition [6] 0.01% | RAM network inhibition [7] 0.96%

CC1CCN(CCCn2c(=S)[nH]c3ccccc3c2=O)CC1
inactive: growth inhibition [1] 1.02% | growth inhibition [2] 10.3% | viability increase [3] -2.18% | viability [4] 91.3% | viability [5] 93.7% | inhibition [6] 1.1% | RAM network inhibition [7] 0.66%

Cn1c(C(=O)N2CCCCCC2)cc2c(=O)n(C)c3ccccc3c21
inactive: growth inhibition [1] -8.92% | growth inhibition [2] -2.14% | viability increase [3] -3.27% | viability [4] 94.9% | viability [5] 92.3% | inhibition [6] 1.33% | RAM network inhibition [7] 4.52%

COc1ccc(-c2[nH]ncc2-c2cnc(C)s2)c(O)c1
inactive: growth inhibition [1] -13.3% | growth inhibition [2] -13% | viability increase [3] -1.25% | viability [4] 99.2% | viability [5] 98.9% | inhibition [6] 2% | RAM network inhibition [7] 2.98%

O=C1CN(C(=O)CN2CCOCC2)C(c2ccccc2)c2cc(Br)ccc2N1 (centres undefined)
inactive: growth inhibition [1] -9.19% | growth inhibition [2] -11.4% | viability increase [3] -3.48% | viability [4] 96.4% | viability [5] 92.8% | inhibition [6] 0.785% | RAM network inhibition [7] 1.01%

CCOC(=O)C1CCN(S(=O)(=O)c2cccc3nonc23)CC1
inactive: growth inhibition [1] -5.04% | growth inhibition [2] -10.7% | viability increase [3] 0.01% | viability [4] 100% | viability [5] 96.8% | inhibition [6] 1.46% | RAM network inhibition [7] -1.5%

Nc1cc(=O)[nH]c(SCc2nc3ccccc3n2Cc2ccccc2)n1
inactive: growth inhibition [1] -2.77% | growth inhibition [2] 17% | viability increase [3] -0.14% | viability [4] 90.4% | viability [5] 89% | inhibition [6] 0.71% | RAM network inhibition [7] 6.17%

CCOc1ccc(C2c3c(oc4ccccc4c3=O)C(=O)N2c2ccc(C)cn2)cc1OC (centres undefined)
inactive: growth inhibition [1] -7.41% | growth inhibition [2] 2.13% | viability increase [3] -4.09% | viability [4] 81.4% | viability [5] 83.7% | inhibition [6] 1.88% | RAM network inhibition [7] 4.03%

O=C(NCCN1CCOCC1)NC1(C(F)(F)F)Oc2ccccc2O1
inactive: growth inhibition [1] -11% | growth inhibition [2] 4.58% | viability increase [3] -4.99% | viability [4] 76.3% | viability [5] 84.5% | inhibition [6] 0.645% | RAM network inhibition [7] 0.82%

COc1ccc(C2N3CC4(C)CN2CC(C)(C3)C4=O)cc1OC (centres undefined)
inactive: growth inhibition [1] -1.15% | growth inhibition [2] 2.95% | viability increase [3] -0.5% | viability [4] 102% | viability [5] 103% | inhibition [6] 1.67% | RAM network inhibition [7] 0.11%
